Source: ChEMBL document CHEMBL1139032, “Design and modular parallel synthesis of a MCR derived alpha-helix mimetic protein-protein interaction inhibitor scaffold” (Bioorg Med Chem Lett, 2006)
Calls of active or inactive are those of the source. The calls are words filed in the database; no cut-off is given here.

Assays:
[1] = molecular target: Apoptosis regulator Bcl-2 (Homo sapiens) (UniProt P10415); test: Inhibition of Bcl2 by FP assay
In short: (§1)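 Run in 20 mM potassium phosphate pH 7.4 with 1 mM EDTA, 50 mM NaCl and 0.05% Pluronic F-68, at 10% final DMSO. Polarization read at ex 485/em 535 nm after 2 h at room temperature.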

[2] = system: HL-60; test: Antiproliferative activity against HL60 cells by WST-1 assay; conditions: Homo sapiens
[3] = molecular target: Bcl-2-like protein 1 (Homo sapiens) (UniProt Q07817); test: Inhibition of BclXL by FP assay; in short: as §1
Bcl-2-like protein 1 (Homo sapiens), sequence (Q07817 whole entry): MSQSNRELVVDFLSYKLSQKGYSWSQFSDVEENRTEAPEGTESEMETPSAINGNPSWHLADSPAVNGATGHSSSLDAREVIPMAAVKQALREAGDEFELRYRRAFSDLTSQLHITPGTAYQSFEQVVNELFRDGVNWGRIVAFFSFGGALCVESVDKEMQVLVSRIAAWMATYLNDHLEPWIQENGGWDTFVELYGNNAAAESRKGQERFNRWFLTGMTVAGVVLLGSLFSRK

[4] = molecular target: T1, Bcl-2-like protein 2 (Homo sapiens, UniProt Q92843); test: Inhibition of Bclw by FP assay; in short: as §1
T1 sequence (Q92843 whole entry): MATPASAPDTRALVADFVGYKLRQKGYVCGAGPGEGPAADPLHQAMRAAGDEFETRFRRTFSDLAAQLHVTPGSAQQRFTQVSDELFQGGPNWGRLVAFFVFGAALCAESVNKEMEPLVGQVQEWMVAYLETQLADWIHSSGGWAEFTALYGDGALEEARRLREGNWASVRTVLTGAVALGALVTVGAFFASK

Apoptosis regulator Bcl-2 (Homo sapiens), sequence (P10415 whole entry): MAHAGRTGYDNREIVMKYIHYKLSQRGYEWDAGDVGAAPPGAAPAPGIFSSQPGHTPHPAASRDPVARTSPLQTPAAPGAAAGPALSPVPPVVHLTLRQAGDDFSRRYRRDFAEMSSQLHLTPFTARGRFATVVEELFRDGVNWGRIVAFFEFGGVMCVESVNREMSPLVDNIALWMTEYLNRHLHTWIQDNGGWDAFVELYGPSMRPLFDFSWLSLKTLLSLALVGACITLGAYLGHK

Row | SMILES | Activity [1] | GI50 [2] | Activity [3] | IC50 [4]
1 | CCCc1c(-c2ccccc2Oc2ccccc2)ncn1Cc1ccccc1OC | inactive | 12.5 µM | inactive | 14 µM
2 | CCCCc1c(-c2ccccc2OC)ncn1Cc1cccc(-c2ccccc2)c1 | inactive | 13 µM | inactive | 26.9 µM
3 | CCCCc1c(-c2ccccc2Oc2ccccc2)ncn1CCc1ccccc1OC | inactive | 9.43 µM | inactive | 8.09 µM
